# VIM-2 inhibitor = blocks Pseudomonas aeruginosa VIM-2 metallo-beta-lactamase; purified VIM-2, nitrocefin hydrolysis, epi-absorbance fluorescence; inhibition, % at 5.6 µM; hit rate 0.89% among 290,000; AID 1527;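 active = inhibition above the mean of all tested compounds plus 3 SD, cutoff set per screening run, cut at about 7.5% in these data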;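 also: red hydrolysis product quenches plate fluorescence so inhibitors raise well fluorescence; 0% = enzyme with DMSO and 100% = DMSO without enzyme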
# CTSL1 counter-1 = cathepsin L1 inhibition, PFM18AAP counter-screen; recombinant F. hepatica cathepsin L1, Z-Leu-Arg-MCA fluorescence; hit rate 0.49% among 300,000; inhibition, % at 5.96 µM;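 active = inhibition above the mean of all tested compounds plus 3 SD, set per screening campaign, cut at about 17% in these data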;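 also: 0% = plate median of test compound wells and 100% = 1 µM Z-Phe-Ala-diazomethylketone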
# PfM18AAP inh-1 = PfM18AAP enzyme inhibition; hit rate 1.2% among 290,000; AID 1822; inhibition, % at 7.35 µM; recombinant PfM18AAP, H-Glu-NHMec fluorogenic cleavage;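 active = inhibition above the campaign mean inhibition over all tested compounds plus 3 SD, cut at about 28% in these data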;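 also: 0% = plate median of test compound wells and 100% = 2 mM ZnCl2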
# IMP-1 inh = inhibitors of Pseudomonas aeruginosa IMP-1 metallo-beta-lactamase. purified IMP-1, nitrocefin hydrolysis, epi-absorbance fluorescence. inhibition, % at 5.6 µM. hit rate 0.45% among 290,000;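 active = inhibition above the mean plus 3 SD of all compounds in the same screening run, cut at about 4.5% in these data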;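 also: 0% = IMP-1 with DMSO and 100% = DMSO wells lacking enzyme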
#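 Test system: recombinant IMP-1 enzyme, purified / Medium: HEPES buffer pH 7.1 with ZnSO4 and Brij 35 / Doses: single dose, 5.6 µM / Times: 25 °C, 15 min preincubation, 25 min reaction / Detection: Epi-absorbance via hydrolysed-nitrocefin quenching of white-plate fluorescence, 480/530 nm, EDTA stop / Evaluation: percent inhibition from optical density relative to buffer-blank wells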
# PfM18AAP inh-2 = PfM18AAP inhibition, confirmation. shares compounds with PfM18AAP inh-1. recombinant PfM18AAP, H-Glu-NHMec fluorogenic cleavage. inhibition, % at 7.35 µM. hit rate 28% among 2,400. AID 2170;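 active = mean inhibition over replicate wells above the hit cutoff set for the earlier primary screen, cut at about 29% in these data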;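 also: 0% = median of test compound wells and 100% = 2 mM ZnCl2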
# CTSL1 counter-2 = Cathepsin L (human) inhibition, confirmation; shares compounds with PfM18AAP inh-1; purified cathepsin L1, Z-Leu-Arg-MCA fluorescence; inhibition, % at 5.96 µM; 2,400 tested, under 10 active; AID 2178;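 active = average inhibition across replicates above the hit cutoff set in the earlier primary screen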;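 also: 0% = median of test compound wells and 100% = Z-Phe-Ala-diazomethylketone 1 µM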
# Target sequence (P07711 whole entry, looked up): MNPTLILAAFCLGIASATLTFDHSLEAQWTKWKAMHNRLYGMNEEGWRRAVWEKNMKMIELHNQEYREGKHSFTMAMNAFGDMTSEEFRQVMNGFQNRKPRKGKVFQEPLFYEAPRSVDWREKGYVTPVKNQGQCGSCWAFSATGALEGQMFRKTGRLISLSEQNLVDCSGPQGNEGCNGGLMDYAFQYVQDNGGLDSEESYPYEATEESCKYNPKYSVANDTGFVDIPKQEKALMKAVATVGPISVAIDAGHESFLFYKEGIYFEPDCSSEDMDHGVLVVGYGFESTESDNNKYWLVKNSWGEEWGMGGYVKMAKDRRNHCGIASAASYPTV
# Numbers without * were called inactive; x = no result given. An excerpt weighted towards active compounds, which were near 2.7% of everything screened.
SMILES,VIM-2 inhibitor,CTSL1 counter-1,PfM18AAP inh-1,IMP-1 inh,PfM18AAP inh-2,CTSL1 counter-2
COc1cc(N/N=C/c2ccccc2O)ncn1,-4,2,41*,-4,-18,4
O=C(Nc1ccccc1)Nn1cnnc1,-1,x,56*,-3,40*,-3
Cc1cc(C)cc(-n2ccnc2SCC(=O)O)c1,5,0,-7,0,x,x
Nc1cc(Cl)ccc1N1CCCCCC1,-3,-2,4,-3,x,x
O=S(=O)(Nc1ccc2c(c1)nc1n2CCN(Cc2ccccc2)C1)c1ccccc1,2,3,60*,3,-28,4
COc1cccc(C2C(C#N)=C(N)OC3=C2C(=O)CC(c2ccco2)C3)c1OCc1ccc(F)cc1 (configuration not stated),1,-3,35*,3,-53,-6
CC1=NNC(=O)/C1=C\c1cn(-c2ccccc2)nc1-c1ccc(F)cc1,-3,x,39*,-5,64*,0
CCc1cccc(C)c1NC(=O)COC(=O)c1cc([N+](=O)[O-])ccc1N1CCOCC1,x,1,x,x,x,x
CCOc1cc(C(C(=O)NCC2CCCO2)N(C(=O)Cn2nnc3ccccc32)c2ccc(NC(C)=O)cc2)ccc1O (configuration not stated),-1,1,-6,0,x,x
C=CCSC1=N/C(=C\c2cc(OCC)c(OC(C)=O)c([N+](=O)[O-])c2)C(=O)S1,0,3,38*,1,-44,2
CCOC(=O)Cc1csc(NC(=O)NC2(C(F)(F)F)Oc3ccc(Cl)cc3O2)n1 (configuration not stated),-4,-3,97*,-5,73*,-2
COc1ccc(Cn2c(=O)[nH]c3cc(C(=O)N4CCN(c5ccc(C(C)=O)cc5)CC4)ccc3c2=O)cc1,-1,4,-3,-2,x,x
C/C(=N/NS(=O)(=O)c1cccc([N+](=O)[O-])c1)c1ccncc1,0,2,44*,-2,4,-4
CC(C)CNC(=O)c1cccc(NC(=O)CCc2ccccc2)c1,-1,-4,-5,-2,x,x
O=C(O)C1OC(Oc2c(-c3ccc(O)c(O)c3)oc3cc(O)cc(O)c3c2=O)C(O)C(O)C1O (configuration not stated),0,1,65*,-4,43*,4
CCCCCOC(=O)Nc1ccc(S(=O)(=O)Nn2cnnc2)cc1,-3,-2,46*,-4,48*,0
CSCC[C@H](NC(=O)N1CCn2c1nc1ccccc12)C(=O)NCC1CCCO1 (some centres not stated),-2,-2,2,-1,x,x
CCN1/C(=C/C(C)=C/c2sc3ccccc3[n+]2CC)Sc2ccccc21,2,0,44*,-3,-35,-5
COc1ccc2[nH]c(C(=O)N/N=C/c3ccc(O)cc3O)cc2c1,0,x,-2,-3,x,x
Cc1cccc(C)c1NC(=O)CSCC(=O)c1ccc(O)c(O)c1,1,5,48*,0,-1,5
COc1cccc(-c2cc(C(=O)NN3CCOCC3)c3ccccc3n2)c1,-4,2,-2,-4,x,x
Oc1ccc(N2CCN(Cc3c(-c4ccccc4)nc4ccccn34)CC2)cc1,0,2,34*,-3,-28,-10
O=C(CCNC(=O)c1ccc(Cl)cc1)Nc1ccccc1N1CCCC1,x,-5,x,x,x,x
CC(Oc1ccc2c(-c3ccccc3)cc(=O)oc2c1)C(=O)NCCCN1CCOCC1 (configuration not stated),0,-1,2,-1,x,x
CCN1C(C)=C(C)S/C1=C1\SC(=S)N(N)C1=O,-2,8,76*,-5,-20,2
SMILES,VIM-2 inhibitor,CTSL1 counter-1,PfM18AAP inh-1,IMP-1 inh,PfM18AAP inh-2,CTSL1 counter-2
O=C(NNC(=S)NC(=O)c1ccccc1[N+](=O)[O-])c1ccccc1O,0,1,43*,-3,21,-1
CCCCCCn1c(SCC(C)C)nc2c1c(=O)[nH]c(=O)n2C,-1,-1,-8,-2,x,x
O=C(Nc1ccnn1C1CCN(C2CCCC2)CC1)c1ccccc1,-3,6,-7,-5,x,x
O=c1c2ccccc2oc2ccc(Oc3ccccc3)cc12,0,1,-8,-3,x,x
CCc1nc(SCC(=O)Nc2ccc(N(C)C)cc2)c2ccccc2n1,0,2,8,-3,x,x
N#Cc1c2n(c(=S)n(-c3ccccc3[N+](=O)[O-])c1=O)CCCCC2,2,3,35*,1,-45,-5
Cc1cccc(-n2cc(C(=O)O)c(=O)cc2C)c1,1,-1,-1,-2,x,x
O=C(NCCN1CCOCC1)c1cc(S(=O)(=O)NCCCN2CCCC2=O)ccc1Cl,-3,1,-1,-1,x,x
S=c1nc(C23CC4CC(CC(C4)C2)C3)[nH][nH]1,-3,-1,36*,-1,17,3
Cc1ccc(N2CSC3=C(C#N)C(c4cccs4)CC(=O)N3C2)cc1 (configuration not stated),0,-3,33*,5.6*,-6,6
CCc1ccc(NC(=S)NCc2ccccc2)cc1,-3,2,3,-2,x,x
COCCCNC(=S)NNC(=S)Nc1ccccc1,-4,-2,40*,0,-14,6
O=C(O)CN1C(=O)c2ccc(Oc3cccc4c3C(=O)N(CC(=O)O)C4=O)cc2C1=O,-1,0,5,-3,x,x
CC(=O)Nc1cccc(OCC(=O)Nc2ccccc2)c1,1,-2,-16,-1,x,x
Cc1ccc(C(=O)NCC(=O)NCC(=O)OCC(=O)c2ccc([N+](=O)[O-])cc2)cc1,0,4,33*,-2,1,1
Nc1ccc(-n2cc(-c3ccccc3)[nH]c2=S)cc1,-4,0,44*,-2,11,-1
O=C(CN1CCN(S(=O)(=O)c2ccc(F)cc2)CC1)c1ccc(O)c(O)c1,-2,-9,73*,-2,34*,4
COc1ccc(CCNC(=O)CSc2ccc3ccccc3c2)cc1OC,-3,4,-6,-2,x,x
CC(C)CC1CC(C)(c2csc(NNC(=O)c3ccccc3)n2)OC1=O (configuration not stated),-2,-2,33*,-4,-10,-1
CCN(CC)c1ccc(N=CN2CCOCC2)cc1,-2,-1,34*,-9,-28,0
CC(=O)N1c2ccccc2Nc2ccccc21,-4,-3,-3,-1,x,x
COc1ccccc1NS(=O)(=O)NC(=O)c1c(C)[nH]c2ccccc12,-6,-4,1,-2,x,x
COc1ccc(Nc2nc(N/N=C/c3ccc(N(C)C)cc3)nc(C)c2[N+](=O)[O-])cc1,-1,6,49*,-3,-53,-1
CC(C(=O)OCC(=O)c1ccc([N+](=O)[O-])cc1)N1C(=O)C2C3CCC(C3)C2C1=O (configuration not stated),2,2,41*,0,-11,-1
